Experimental data from different studies.
SLC6A4: Sodium-dependent serotonin transporter (SLC6A4, Homo sapiens, UniProt P31645)
rep papain-like protease: Replicase polyprotein 1ab, papain-like protease (rep, Porcine epidemic diarrhea virus, UniProt P0C6Y4)

| Structure (SMILES) | target | effect on | action | method | quantity | value |
| --- | --- | --- | --- | --- | --- | --- |
| O=C1CCC(N2Cc3cc(-c4cc5ccccc5cn4)ccc3C2=O)C(=O)N1 (stereo not drawn) | WEE1/CRBN (Homo sapiens, UniProt P30291+Q96SW2) | protein level | degrader | – | DC50 | 0.043 µM |
| CCOC(=O)[C@@]12C[C@@H]1[C@@H](n1cnc3c(NCCCCCCc4ccccc4)nc(I)nc31)[C@H](O)[C@@H]2O | SLC6A4 | ligand displacement | – | radioligand | Ki | 4.6 µM |
| O=C(NCc1cc(O)c(O)c(Br)c1)c1cccc(CCl)c1 | rep papain-like protease | enzyme activity | inhibitor | FRET | IC50 | 3.08 µM |
| Cc1cc2[nH]cc(C(=O)O)c(=O)n2n1 | Peptidyl-prolyl cis-trans isomerase F, mitochondrial (PPIF, Homo sapiens, UniProt P30405) | binding | – | SPR | Kd | > 20000 µM |
| O=C(NCc1ccc(Br)cc1)c1c[nH]c(-c2n[nH]c3ncccc23)c1 | E3 ubiquitin-protein ligase NEDD4 (Homo sapiens, UniProt P46934) | binding | – | MST | Kd | 0.0439 µM |
| OC[C@@H]1O[C@@H](OC[C@H]2O[C@@H](OC/C=C/c3ccccc3)[C@H](O)[C@@H](O)[C@@H]2O)[C@H](O)[C@H]1O | POU domain, class 3, transcription factor 3 (Homo sapiens, UniProt P20264) | binding | – | SPR | Kd | 7.57 µM |
| CC(C)C[C@H](NC(=O)[C@@H](N)[C@@H](C)O)C(=O)N[C@@H](CCC(N)=O)C(=O)N1CCC[C@H]1C(=O)N1CCC[C@H]1C(=O)N[C@@H](C)C(=O)N[C@@H](CO)C(=O)N[C@@H](CO)C(=O)N[C@@H](CCCNC(=N)N)C(=O)N[C@@H](CCCNC(=N)N)C(=O)N[C@@H](CCCNC(=N)N)C(=O)N[C@@H](Cc1c[nH]cn1)C(=O)N[C@@H](Cc1ccccc1)C(=O)N[C@@H](Cc1c[nH]cn1)C(=O)N[C@@H](Cc1c[nH]cn1)C(=O)N[C@@H](C)C(=O)N[C@@H](CC(C)C)C(=O)N1CCC[C@H]1C(=O)N1CCC[C@H]1C(=O)N[C@@H](C)C(=O)N[C@@H](CCCNC(=N)N)C(=O)O | C3a anaphylatoxin chemotactic receptor (C3AR1, Homo sapiens, UniProt Q16581) | β-arrestin recruitment | agonist | – | EC50 | 0.653 µM |
| O=C(NCc1cc(O)c(O)c(Br)c1)c1ccc(Cl)s1 | rep papain-like protease | enzyme activity | inhibitor | FRET | IC50 | 2.73 µM |
| N#CC[C@@]12C[C@@H]1[C@@H](n1cnc3c(NCCCCCCc4ccccc4)nc(I)nc31)[C@H](O)[C@@H]2O | SLC6A4 | ligand displacement | – | radioligand | Ki | 4.4 µM |
